ChEMBL document CHEMBL1158566, “The bisnaphthalimides as new active lead compounds against Plasmodium falciparum” (Bioorg Med Chem, 2010)
Calls of active or inactive are those of the source. The rule behind the calls is not given here.

Legend:
[1] = test system: Plasmodium falciparum; test: Antiplasmodial activity against chloroquine-sensitive Plasmodium falciparum 3D7 assessed as parasite-specific LDH release after 72 hrs by Malstat assay; format: functional, organism-based; settings: 3D7, 72 h
Summary of the method: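 Synchronized 3D7 ring stages seeded at 1% parasitemia with compound (in H2O or DMSO) across 10 pM–100 µM. DMSO 0.5% served as negative control. Cultured 72 h in triplicate, then viability read as Plasmodium lactate dehydrogenase activity (Malstat). Each compound run two to four times. IC50 and standard deviation calculated.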

[2] = Cytotoxicity against mouse J774.1 cells after 48 hrs by alamar blue satining; format: cell-based; settings: J774.1, 48 h
Summary of the method: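 J774.1 macrophages at 1×10^5 cells/mL in phenol-red-free RPMI (10% FCS, 2 mM glutamine, 10 mM Hepes pH 7.2, 50 µM 2-mercaptoethanol, antibiotics) with increasing compound concentrations, 24 h at 37 °C, 5% CO2. AlamarBlue added to 10%, further 24 and 48 h incubation. Absorbance read at 540 nm against 630 nm reference. Final DMSO ≤1%, duplicates.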

[3] = test system: Plasmodium falciparum; test: Antiplasmodial activity against chloroquine-resistant Plasmodium falciparum Dd2 assessed as parasite-specific LDH release after 72 hrs by Malstat assay; format: functional, organism-based; settings: Dd2, 72 h
Summary of the method: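 P. falciparum asexual blood stages: synchronized ring-stage cultures at 1% parasitemia, exposed to compounds (in water or DMSO) over 10 pM–100 µM for 72 h in triplicate. 0.5% DMSO served as negative control. Viability was read as parasite lactate dehydrogenase activity (Malstat). Each compound was run two to four times, and IC50 with standard deviation was calculated.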

[4] = test system: Plasmodium falciparum; test: Antiplasmodial activity against blood stage forms of chloroquine-sensitive Plasmodium falciparum 3D7 assessed as dysfunctional intracellular membrane biosynthesis at IC50 after 72 hrs by electron microscopy; format: functional, organism-based
Summary of the method: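 Blood-stage P. falciparum cultured in vitro, exposed 72 h to compound or to 0.5 vol % DMSO control. Fixed in 1% glutaraldehyde/4% paraformaldehyde in PBS, post-fixed in 1% OsO4/1.5% K3[Fe(CN)6], uranyl acetate stained, ethanol-dehydrated and Epon-embedded. Ultrathin sections post-stained with 1% uranyl acetate and examined by transmission EM for intracellular membrane whirls.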

C[N+](C)(CCCCCC[N+](C)(C)CCCN1C(=O)c2cccc3cccc(c23)C1=O)CCCN1C(=O)c2cccc3cccc(c23)C1=O
IC50 [1]: 7990 nM | IC50 [2]: > 100 µM

CC(C)(CN1C(=O)c2cccc3c([N+](=O)[O-])ccc(c23)C1=O)C[N+](C)(C)CCCCCC[N+](C)(C)CC(C)(C)CN1C(=O)c2cccc3c([N+](=O)[O-])ccc(c23)C1=O
IC50 [1]: 3480 nM | IC50 [2]: > 100 µM

C[N+](C)(CCCCC[N+](C)(C)CCCN1C(=O)c2cccc3cccc(c23)C1=O)CCCN1C(=O)c2cccc3cccc(c23)C1=O
IC50 [1]: > 100000 nM | IC50 [2]: > 100 µM

C[N+](C)(CCCCCCC[N+](C)(C)CCCN1C(=O)c2cccc3cccc(c23)C1=O)CCCN1C(=O)c2cccc3cccc(c23)C1=O
IC50 [1]: 510 nM | IC50 [2]: > 100 µM

CCC[N+](C)(C)CC(C)(C)CN1C(=O)c2cccc3cccc(c23)C1=O
IC50 [1]: 9810 nM | IC50 [3]: 8.11 µM | IC50 [2]: > 100 µM

C[N+](C)(C)CCCCCCCCCC[N+](C)(C)C [DECAMETHONIUM BROMIDE]
IC50 [1]: 911 nM | IC50 [2]: > 100 µM

C[N+](C)(CCCCCCCCCC[N+](C)(C)CCCN1C(=O)c2cccc3cccc(c23)C1=O)CCCN1C(=O)c2cccc3cccc(c23)C1=O
IC50 [1]: 145 nM | IC50 [2]: > 100 µM

C[N+](C)(CCCCCCCCC[N+](C)(C)CCCN1C(=O)c2cccc3cccc(c23)C1=O)CCCN1C(=O)c2cccc3cccc(c23)C1=O
IC50 [1]: 60 nM | IC50 [2]: > 100 µM

CN(C)CCCN1C(=O)c2cccc3cccc(c23)C1=O
IC50 [1]: > 100000 nM | IC50 [2]: > 100 µM

C[N+](C)(CCCC[N+](C)(C)CCCN1C(=O)c2cccc3cccc(c23)C1=O)CCCN1C(=O)c2cccc3cccc(c23)C1=O
IC50 [1]: > 100000 nM | IC50 [2]: > 100 µM

CC(C)(CN1C(=O)c2cccc3cccc(c23)C1=O)C[N+](C)(C)CCCCCC[N+](C)(C)CCCN1C(=O)c2cccc3cccc(c23)C1=O
IC50 [1]: 400 nM | IC50 [2]: > 100 µM | Activity [4]: Active

CC(C)(CN1C(=O)c2cccc3cc(N)cc(c23)C1=O)C[N+](C)(C)CCCCCC[N+](C)(C)CC(C)(C)CN1C(=O)c2cccc3cc(N)cc(c23)C1=O
IC50 [1]: 22600 nM | IC50 [2]: > 100 µM

CC(C)(CN1C(=O)c2cccc3cccc(c23)C1=O)C[N+](C)(C)CCCCCC[N+](C)(C)CC(C)(C)CN1C(=O)c2cccc3cccc(c23)C1=O
IC50 [1]: 800 nM | IC50 [2]: > 100 µM

C[N+](C)(CCCCCCCCCCC[N+](C)(C)CCCN1C(=O)c2cccc3cccc(c23)C1=O)CCCN1C(=O)c2cccc3cccc(c23)C1=O
IC50 [1]: 170 nM | IC50 [2]: > 100 µM

CC(C)(CN1C(=O)c2cccc3cc([N+](=O)[O-])cc(c23)C1=O)C[N+](C)(C)CCCCCC[N+](C)(C)CC(C)(C)CN1C(=O)c2cccc3cc([N+](=O)[O-])cc(c23)C1=O
IC50 [1]: 660 nM | IC50 [2]: > 100 µM | Activity [4]: Active

C[N+](C)(CCCCCCCC[N+](C)(C)CCCN1C(=O)c2cccc3cccc(c23)C1=O)CCCN1C(=O)c2cccc3cccc(c23)C1=O
IC50 [1]: 64 nM | IC50 [2]: > 100 µM

C[N+](C)(CCCN1C(=O)c2cccc3cccc(c23)C1=O)CCC[N+](C)(C)CCCN1C(=O)c2cccc3cccc(c23)C1=O
IC50 [1]: > 100000 nM | IC50 [2]: > 100 µM

CC(C)(CN1C(=O)c2cccc3c(N)ccc(c23)C1=O)C[N+](C)(C)CCCCCC[N+](C)(C)CC(C)(C)CN1C(=O)c2cccc3c(N)ccc(c23)C1=O
IC50 [1]: 6760 nM | IC50 [3]: 7.39 µM | IC50 [2]: > 100 µM

CC(C)(CN1C(=O)c2cccc3cccc(c23)C1=O)C[N+](C)(C)CCCCCCBr
IC50 [1]: 430 nM | IC50 [3]: 0.89 µM | IC50 [2]: > 100 µM

C[N+](C)(C)CCCCCCCCCCCC[N+](C)(C)C
IC50 [1]: 395 nM | IC50 [2]: > 100 µM

C[N+](C)(C)CCCCCC[N+](C)(C)C [HEXAMETHONIUM BROMIDE]
IC50 [1]: > 100000 nM | IC50 [2]: > 100 µM

C[N+](C)(CCCCCCCCCCCC[N+](C)(C)CCCN1C(=O)c2cccc3cccc(c23)C1=O)CCCN1C(=O)c2cccc3cccc(c23)C1=O
IC50 [1]: 219 nM | IC50 [2]: > 100 µM
